The source made the active and inactive calls. The calls are words filed in the database; no cut-off is given here.
How the values were obtained:
[1] = target: Indoleamine 2,3-dioxygenase 1 (Homo sapiens, UniProt P14902); test: Inhibition of indoleamine 2,3-dioxygenase in aerobic condition
[2] = Hypoxic cytotoxicity ratio of IC50 for mouse EMT6/KU cells in aerobic condition to IC50 for mouse EMT6/KU cells in hypoxic condition; assay type: functional
In short: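 IC50 values came from clonogenic survival of EMT6/KU cells after 5 h drug exposure at 37 °C, either aerobic (CO2 incubator) or hypoxic (5% CO2/95% N2 chamber), with Giemsa-stained colonies counted after 7–10 days. The ratio is IC50(aerobic)/IC50(hypoxic).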

[3] = Cytotoxicity against mouse EMT6/KU cells in aerobic condition for 5 hrs measured after 7 to 10 days; assay type: functional, cell-based
In short: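 Late-log cells were plated at 10^3, 5×10^2 or 2×10^2 per dish and grown 24 h. Drug in DMSO diluted in medium was then given in a CO2 incubator at 37 °C for 5 h. After washout, colonies grew 7–10 days and were methanol-fixed, Giemsa-stained and counted.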

[4] = Cytotoxicity against mouse EMT6/KU cells in hypoxic condition for 5 hrs measured after 7 to 10 days; assay type: functional, cell-based
In short: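 Drug medium (DMSO stock diluted in medium) was added and the cells were held 5 h at 37 °C in a hypoxic chamber flushed with 5% CO2/95% N2. After drug removal, colonies grew 7–10 days, then were methanol-fixed, Giemsa-stained and counted for surviving fraction.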

Row | Compound | Activity [1] | Ratio IC50 [2] | IC50 [3] [µM] | IC50 [4] [µM] | Ki [1] [µM]
1 | O=C(NCCCCNc1n[n+]([O-])c2ccccc2[n+]1[O-])C(F)(F)F | inactive | – | – | – | –
2 | O=C(NCCCCCNc1nc2ccccc2[n+]([O-])n1)C(F)(F)F | inactive | – | – | – | –
3 | Cn1cc(C[C@H](NC(=O)OC(C)(C)C)C(=O)NCCCCCNc2n[n+]([O-])c3ccccc3[n+]2[O-])c2ccccc21 | – | 4.9 | 35 | 7.1 | 197
4 | Nc1n[n+]([O-])c2ccccc2[n+]1[O-] [TIRAPAZAMINE] | inactive | 3.2 | 38 | 12 | –
5 | Cn1cc(C[C@H](NC(=O)OC(C)(C)C)C(=O)NCCCCNc2nc3ccccc3[n+]([O-])n2)c2ccccc21 | – | 1.1 | 36 | 33 | 87.1
6 | Cn1cc(C[C@H](NC(=O)OC(C)(C)C)C(=O)NCCCCCNc2nc3ccccc3[n+]([O-])n2)c2ccccc21 | – | 1.3 | 42 | 33 | 76.3
7 | Nc1nc2ccccc2[n+]([O-])n1 | inactive | – | > 80 | > 40 | –
8 | Cn1cc(C[C@H](NC(=O)OC(C)(C)C)C(=O)NCCCCNc2n[n+]([O-])c3ccccc3[n+]2[O-])c2ccccc21 | – | >5 | > 40 | 8 | 367
9 | O=C(NCCCCCNc1n[n+]([O-])c2ccccc2[n+]1[O-])C(F)(F)F | inactive | – | – | – | –
10 | Cn1cc(C[C@H](NC(=O)OC(C)(C)C)C(=O)O)c2ccccc21 | inactive | – | – | – | –
11 | O=C(NCCCCNc1nc2ccccc2[n+]([O-])n1)C(F)(F)F | inactive | – | – | – | –

From ChEMBL document CHEMBL1151788, “Synthesis and biological activity of 1-methyl-tryptophan-tirapazamine hybrids as hypoxia-targeting indoleamine 2,3-dioxygenase inhibitors” (Bioorg Med Chem, 2008)
